Assay results: ChEMBL document CHEMBL1275449, “Potent in vitro antifungal activities of naturally occurring acetylenic acids” (Antimicrob Agents Chemother, 2008)
In brackets after ≈: the same amount, converted by molar mass. Activity calls are given as the source filed them. The rule behind the calls is not given here.

Assays:
Candida tropicalis [1] = test: Antifungal activity against Candida tropicalis ATCC 750 after 48 hrs by CLSI method; assay type: functional, organism-based; details: ATCC 750, 48 h
Summary of the method: (§1)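 Yeast suspensions made from 3-5 colonies off 24-72 h SD agar plates in saline. They were diluted by OD630 standard curve in RPMI 1640 (0.2% dextrose, 0.03% glutamine, 0.165 M MOPS, pH 7.0) to 1.5 × 10³ CFU/ml. Twofold dilutions (11 concentrations, 20% DMSO-saline) run in duplicate. OD530 read before and after 35°C, 48 h. Line values are top test concentrations; no-growth endpoints give MIC/MFC.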

Candida parapsilosis [2] = test: Antifungal activity against Candida parapsilosis ATCC 22019 after 48 hrs by CLSI method; assay type: functional, organism-based; details: Lodderomyces parapsilosis, ATCC 22019, 48 h; summary of the method: as §1
Candida albicans [3] = test: Antifungal activity against Candida albicans assessed as inhibition of growth at 100 uM; assay type: functional, organism-based
Pichia kudriavzevii [4] = test: Antifungal activity against Candida krusei ATCC 6258 at 542.7 uM after 48 hrs by CLSI method; assay type: functional, organism-based; summary of the method: as §1
Trichophyton rubrum [5] = test: Antifungal activity against Trichophyton rubrum ATCC MYA-4438 at 542.7 uM after 5 days by CLSI method; assay type: functional, organism-based
[6] = system: Trichophyton mentagrophytes; test: Antifungal activity against Trichophyton mentagrophytes ATCC 9533 by CLSI method; assay type: functional, organism-based
Summary of the method: (§2)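 Growth scraped from 1- to 6-week-old potato dextrose slants and filtered through Miracloth. Diluted in 5% Alamar blue-RPMI 1640 (MOPS pH 7.0) to 2.7 × 10⁴ CFU/ml. Eleven twofold dilutions in duplicate. Fluorescence at 544 nm excitation/590 nm emission read before and after 35°C, 5 days. IC50 fitted from percent growth. MIC taken as no detectable growth; MFC from clear or blue wells plated on PD agar.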

Candida albicans [7] = test: Antifungal activity against Candida albicans ATCC 14053 after 48 hrs by CLSI method; assay type: functional, organism-based; details: ATCC 14053, 48 h
Summary of the method: (§3)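 CLSI broth microdilution. Colonies from 24–72 h SD agar suspended in saline and sized by OD630 standard curve. Inoculum 1.5 × 10³ CFU/ml (final) in RPMI 1640 (0.2% dextrose, 0.03% glutamine, 0.165 M MOPS, pH 7.0). Twofold dilutions (11 levels) from 20% DMSO-saline, in duplicate. 35°C for 48 h, OD530 read before and after. IC50 fitted from % growth. MIC: no detectable growth. MFC: subculture onto SD agar.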

Candida albicans [8] = test: Antifungal activity against Fluconazole resistant Candida albicans isolate 17 at 542.7 uM after 48 hrs by CLSI method; assay type: functional, organism-based
Summary of the method: (§4)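 Candida in CLSI broth microdilution. Saline colony suspension set to 1.5 × 10³ CFU/ml (final) in MOPS-buffered RPMI 1640, pH 7.0. Test agent given as twofold serial dilutions in 20% DMSO-saline, duplicate wells. 35°C for 48 h. Growth read as OD530 before and after incubation. Percent inhibition scored at the highest test concentration.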

Pichia kudriavzevii [9] = test: Antifungal activity against Candida krusei ATCC 6258 after 48 hrs by CLSI method; assay type: functional, organism-based; details: ATCC 6258, 48 h
Summary of the method: (§5)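 Candida inocula came from 24–72-h SD agar colonies suspended in saline. They were diluted by OD630 standard curve into RPMI 1640 (0.2% dextrose, 0.03% glutamine, 0.165 M MOPS, pH 7.0) to 1.5 × 10³ CFU/ml. Compounds were run as 11 twofold dilutions in 20% DMSO-saline, in duplicate, at 35°C for 48 h, with OD530 read before and after. Percent growth at the top concentration, IC50, MIC, and MFC (SD agar plating) were derived.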

Candida albicans [10] = test: Antifungal activity against Candida albicans ATCC 200955 at 542.7 uM after 48 hrs by CLSI method; assay type: functional, organism-based; summary of the method: as §5
Nakaseomyces glabratus = test: Antifungal activity against Candida glabrata ATCC 90030 at 542.7 uM after 48 hrs by CLSI method; assay type: functional, organism-based; summary of the method: as §5
Aspergillus fumigatus [11] = test: Antifungal activity against Aspergillus fumigatus ATCC 90906 at 542.7 uM after 48 hrs by CLSI method; assay type: functional, organism-based
Candida albicans [12] = test: Antifungal activity against Candida albicans ATCC 32354 at 542.7 uM after 48 hrs by CLSI method; assay type: functional, organism-based; summary of the method: as §5
Candida albicans [13] = test: Antifungal activity against Fluconazole resistant Candida albicans clinical isolate 17 after 48 hrs by CLSI method; assay type: functional, organism-based; summary of the method: as §3
[14] = system: Trichophyton mentagrophytes; test: Antifungal activity against Trichophyton mentagrophytes ATCC 9533 at 542.7 uM after 5 days by CLSI method; assay type: functional, organism-based
Candida albicans [15] = test: Antifungal activity against Candida albicans ATCC 90028 at 542.7 uM after 48 hrs by CLSI method; assay type: functional, organism-based; summary of the method: as §5
Aspergillus niger [16] = test: Antifungal activity against Aspergillus niger ATCC 16404 at 542.7 uM after 48 hrs by CLSI method; assay type: functional, organism-based
Candida albicans [17] = test: Antifungal activity against Candida albicans ATCC 60193 after 48 hrs by CLSI method; assay type: functional, organism-based; details: ATCC 60193, 48 h; summary of the method: as §3
Trichophyton rubrum [18] = test: Antifungal activity against Trichophyton rubrum ATCC MYA-4438 by CLSI method; assay type: functional, organism-based; summary of the method: as §2
[19] = system: Trichophyton mentagrophytes; test: Antifungal activity against Trichophyton mentagrophytes ATCC MYA-4439 by CLSI method; assay type: functional, organism-based; summary of the method: as §2
Aspergillus niger [20] = test: Antifungal activity against Aspergillus niger ATCC 16404 after 48 h by CLSI method; details: ATCC 16404, 48 h
Cryptococcus neoformans [21] = test: Antifungal activity against Cryptococcus neoformans ATCC 90113 after 72 hrs by CLSI method; assay type: functional, organism-based; details: ATCC 90113, 72 h
Summary of the method: (§6)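 SD broth replaced RPMI because growth in RPMI was poor; other CLSI conditions were kept. Inoculum was 1.5 × 10³ CFU/ml from colonies on SD agar, checked by plating. Twofold serial dilutions (11 concentrations) in 20% DMSO-saline were tested in duplicate. OD530 was read before and after incubation at 35°C for 72 h. Percent growth gave IC50; the MIC is the lowest concentration with no detectable growth.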

Cryptococcus neoformans [22] = test: Antifungal activity against Cryptococcus neoformans ATCC 66031 after 72 hrs by CLSI method; assay type: functional, organism-based; details: ATCC 66031, 72 h; summary of the method: as §6
Candida albicans [23] = test: Antifungal activity against Candida albicans ATCC 32354 after 48 hrs by CLSI method; assay type: functional, organism-based; details: ATCC 32354, 48 h; summary of the method: as §3
Candida albicans [24] = test: Antifungal activity against Candida albicans assessed as inhibition of morphogenesis at 10 uM; assay type: functional, organism-based
Trichophyton rubrum [25] = test: Antifungal activity against Trichophyton rubrum ATCC 10218 at 542.7 uM after 5 days by CLSI method; assay type: functional, organism-based
Candida albicans [26] = test: Antifungal activity against Candida albicans ATCC 14053 at 542.7 uM after 48 hrs by CLSI method; assay type: functional, organism-based
Candida albicans [27] = test: Antifungal activity against Fluconazole resistant Candida albicans isolate 1 at 542.7 uM after 48 hrs by CLSI method; assay type: functional, organism-based; summary of the method: as §4
[28] = system: Trichophyton mentagrophytes; test: Antifungal activity against Trichophyton mentagrophytes ATCC MYA-4439 at 542.7 uM after 5 days by CLSI method; assay type: functional, organism-based
Candida tropicalis [29] = test: Antifungal activity against Candida tropicalis ATCC 750 at 542.7 uM after 48 hrs by CLSI method; assay type: functional, organism-based; summary of the method: as §1
Candida albicans [30] = test: Antifungal activity against Fluconazole resistant Candida albicans clinical isolate 1 after 48 hrs by CLSI method; assay type: functional, organism-based; summary of the method: as §3
Candida albicans [31] = test: Antifungal activity against Candida albicans ATCC 200955 after 48 hrs by CLSI method; assay type: functional, organism-based; details: ATCC 200955, 48 h; summary of the method: as §3
Candida albicans [32] = test: Antifungal activity against Candida albicans ATCC 60193 at 542.7 uM after 48 hrs by CLSI method; assay type: functional, organism-based; summary of the method: as §5
Trichophyton rubrum [33] = test: Antifungal activity against Trichophyton rubrum ATCC 10218 by CLSI method; assay type: functional, organism-based; summary of the method: as §2
Aspergillus fumigatus [34] = test: Antifungal activity against Aspergillus fumigatus ATCC 204305 at 542.7 uM after 48 hrs by CLSI method; assay type: functional, organism-based
Candida parapsilosis [35] = test: Antifungal activity against Candida parapsilosis ATCC 22019 at 542.7 uM after 48 hrs by CLSI method; assay type: functional, organism-based; summary of the method: as §1
Aspergillus flavus = test: Antifungal activity against Aspergillus flavus ATCC 204304 at 542.7 uM after 48 hrs by CLSI method; assay type: functional, organism-based

Question: Which IC50 (Candida tropicalis [1]) does the source give for C=CCCCCCCCCC(=O)O [UNDECYLENIC ACID] here?
Answer: The IC50 was greater than 543 µM.

Question: And the IC50 (Candida parapsilosis [2])?
Answer: Its IC50 is greater than 543 µM.

Question: What about the inhibition (Candida albicans [3]) of the same compound?
Answer: The inhibition was “inactive”.

Question: What about the Activity (Pichia kudriavzevii [4]) of the same compound?
Answer: The Activity was “inactive”.

Question: What about the Activity (Trichophyton rubrum [5]) of the same compound?
Answer: The Activity was “inactive”.

Question: What about the IC50 [6] of the same compound?
Answer: The IC50 was 279 µM.

Question: And the MIC [6]?
Answer: Its MIC is 543 µM (≈ 100 µg/mL).

Question: What about the IC50 (Candida albicans [7]) of the same compound?
Answer: The IC50 was greater than 543 µM.

Question: And the Activity (Candida albicans [8])?
Answer: The Activity was “inactive”.

Question: And the IC50 (Pichia kudriavzevii [9])?
Answer: The IC50 was greater than 543 µM.

Question: What about the Activity (Candida albicans [10]) of the same compound?
Answer: The Activity was “inactive”.

Question: And the Activity (Nakaseomyces glabratus)?
Answer: The Activity was “inactive”.

Question: What about the Activity (Aspergillus fumigatus [11]) of the same compound?
Answer: The Activity was “inactive”.

Question: What about the Activity (Candida albicans [12]) of the same compound?
Answer: Its Activity is “inactive”.

Question: What about the IC50 (Candida albicans [13]) of the same compound?
Answer: Its IC50 is greater than 543 µM.

Question: And the Activity [14]?
Answer: The Activity was “inactive”.

Question: What about the Activity (Candida albicans [15]) of the same compound?
Answer: The Activity was “inactive”.

Question: What about the Activity (Aspergillus niger [16]) of the same compound?
Answer: The Activity was “inactive”.

Question: What about the IC50 (Candida albicans [17]) of the same compound?
Answer: The IC50 was greater than 543 µM.

Question: What about the IC50 (Trichophyton rubrum [18]) of the same compound?
Answer: Its IC50 is 111 µM.

Question: And the MIC (Trichophyton rubrum [18])?
Answer: Its MIC is 543 µM (≈ 100 µg/mL).

Question: And the IC50 [19]?
Answer: Its IC50 is 379 µM.

Question: What about the MIC [19] of the same compound?
Answer: Its MIC is 543 µM (≈ 100 µg/mL).

Question: And the IC50 (Aspergillus niger [20])?
Answer: The IC50 was 415 µM.

Question: What about the IC50 (Cryptococcus neoformans [21]) of the same compound?
Answer: Its IC50 is 25.3 µM.

Question: What about the MFC (Cryptococcus neoformans [21]) of the same compound?
Answer: Its MFC is 543 µM (≈ 100 µg/mL).

Question: What about the MIC (Cryptococcus neoformans [21]) of the same compound?
Answer: The MIC was 271 µM (≈ 50 µg/mL).

Question: And the IC50 (Cryptococcus neoformans [22])?
Answer: Its IC50 is 2700 nM.

Question: What about the MFC (Cryptococcus neoformans [22]) of the same compound?
Answer: The MFC was 271 µM (≈ 50 µg/mL).

Question: And the MIC (Cryptococcus neoformans [22])?
Answer: The MIC was 136 µM (≈ 25 µg/mL).

Question: What about the IC50 (Candida albicans [23]) of the same compound?
Answer: The IC50 was greater than 543 µM.

Question: What about the inhibition (Candida albicans [24]) of the same compound?
Answer: Its inhibition is “Active”.

Question: What about the Activity (Trichophyton rubrum [25]) of the same compound?
Answer: Its Activity is “inactive”.

Question: What about the Activity (Candida albicans [26]) of the same compound?
Answer: The Activity was “inactive”.

Question: What about the Activity (Candida albicans [27]) of the same compound?
Answer: Its Activity is “inactive”.

Question: And the Activity [28]?
Answer: The Activity was “inactive”.

Question: What about the Activity (Candida tropicalis [29]) of the same compound?
Answer: The Activity was “inactive”.

Question: What about the IC50 (Candida albicans [30]) of the same compound?
Answer: The IC50 was greater than 543 µM.

Question: What about the IC50 (Candida albicans [31]) of the same compound?
Answer: The IC50 was greater than 543 µM.

Question: What about the Activity (Candida albicans [32]) of the same compound?
Answer: Its Activity is “inactive”.

Question: What about the IC50 (Trichophyton rubrum [33]) of the same compound?
Answer: The IC50 was 270 µM.

Question: What about the MIC (Trichophyton rubrum [33]) of the same compound?
Answer: The MIC was 543 µM (≈ 100 µg/mL).

Question: And the Activity (Aspergillus fumigatus [34])?
Answer: The Activity was “inactive”.

Question: What about the Activity (Candida parapsilosis [35]) of the same compound?
Answer: The Activity was “inactive”.

Question: What about the Activity (Aspergillus flavus) of the same compound?
Answer: Its Activity is “inactive”.
